Assay outcomes as filed in PubChem.
LMP1 NFkB inh: EBV LMP1-driven NF-kappaB luciferase reporter inhibitors, primary screen, cell-based, luminescence, single point | inhibition, % at 12.5 µM | hit rate 0.69% among 350,000 | LMP1-induced NF-kappaB luciferase reporter cells; in the data active means inhibition above about 41%;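 further: 0% = neutral control wells and 100% = reference inhibitor control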
PAX8 reporter: inhibitors of PAX8-driven TPO luciferase reporter, primary screen, RMG-I cells, single concentration; inhibition, % at 12.6 µM; SteadyGlo, 24 h; hit rate 1.2% among 360,000; AID 652154, 2013;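 active means mean replicate inhibition at least 60% with every replicate also reaching 60%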;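 further: luciferase light reporting Pax8 driven TPO promoter activity; plate controls were median of neutral control wells for no effect and mitoxantrone controls for full effect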
EWS-Fli block: EWS/Fli-driven NR0B1 reporter inhibitors, primary screen, A673 cells, NR0B1 luciferase, luminescence, MLPCN library; inhibition, % at 12.6 µM; hit rate 0.67% among 350,000; viability-normalised;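 active means mean inhibition of at least 50% after viability correction, with every replicate also passing that limit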;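 further: firefly luciferase signal divided by Alamar Blue viability fluorescence both relative to DMSO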
aSyn 5UTR inh: MLPCN primary screen, SNCA 5' untranslated region; AID 1813, 2009; inhibition, % (tested at 7.5 µM); hit rate 0.82% among 300,000; alpha-synuclein 5'UTR reporter, inhibitor activity; in the data active means inhibition above about 60%;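 further: H4 neuroglioblastoma cells stably carrying SNCA 5'UTR luciferase fusion; 0% = DMSO wells and 100% = positive control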
FN deposit inh: inhibitors of fibronectin matrix deposition, primary screen, AH1F cells, Alexa488-fibronectin fluorescence, plate reader | AH1F fibroblasts, overnight | inhibition, % at 12.6 µM | hit rate 0.086% among 350,000;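 active means mean inhibition across replicates of 30% or more, regardless of how many single replicates reach that level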;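 further: positive control wells lacked labelled fibronectin entirely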
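Assay system: AH1F fibroblast monolayer, labelled fibronectin deposition. Amount: 10000 cells per well. Also added: labelled fibronectin 24 nM. Compound: single-point pinned compound. Incubation: cell attachment 1 h, compound and FN exposure overnight. Detection: fluorescence after three HBSS washes, excitation 485 nm, emission 525 nm. Read-out: inhibition of fibronectin deposition signal.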
Shn3 inh set2: reduction of Shn3 3'UTR firefly luciferase signal, primary screen, Schnurri-3 inhibitor project, cell-based, Clone20 osteoblasts, set 2; Clone20 osteoblast Shn3 3'UTR firefly luciferase, 24 h; inhibition, % at 12.5 µM; hit rate 0.52% among 360,000; AID 588674, 2011;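 active means mean inhibition of at least 75% with every replicate also reaching 75%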;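 further: 0% = median of neutral control wells and 100% = pilot-screen positive control compound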
* hit, by the source's call. Sampled rows, rich in hits. Any-hit rate of the full collection: about 2.1%.

`CN1[C@@H]2c3ccc(-c4ccccc4)c(=O)n3C[C@H]1[C@H](CO)[C@H]2C(=O)NCC1CCCCC1` gave EWS-Fli block -7.1.
Cc1ccc(C(=O)Nc2cccc(C(=O)N/N=C/c3ccccc3F)c2)cc1 was read as LMP1 NFkB inh 58.7*, PAX8 reporter -28.6, EWS-Fli block 16.6, aSyn 5UTR inh 8.5, FN deposit inh 5.5 and Shn3 inh set2 -44.7.
Cc1cc2cc(CN(CC3CCCO3)C(=S)Nc3ccccc3)c(=O)[nH]c2cc1C (stereo unspecified) was read as LMP1 NFkB inh 3.3, PAX8 reporter 7.0, EWS-Fli block 30.7, aSyn 5UTR inh -0.6, FN deposit inh 12.9 and Shn3 inh set2 90.3*.
For Cc1noc(C)c1NC(=O)Nc1ccc2c(c1)C(=O)N([C@H](C)CO)C[C@@H](C)[C@H](CN(C)C(=O)Nc1ccc(F)cc1)OCCCC[C@@H](C)O2 the results were PAX8 reporter -1.9, EWS-Fli block 2.9 and FN deposit inh 3.1.
Screening COc1ccc(S(=O)(=O)N(C)C[C@H]2OCCCC[C@H](C)Oc3ccc(NS(C)(=O)=O)cc3C(=O)N([C@H](C)CO)C[C@@H]2C)cc1 returned PAX8 reporter -9.0 and EWS-Fli block -0.4.
Screening O=C(C[C@H]1C[C@H]2c3cc(NC(=O)C4CCC4)ccc3O[C@H]2[C@@H](CO)O1)NCc1ccncc1 returned PAX8 reporter -9.2, EWS-Fli block 2.5 and FN deposit inh -4.2.
CC1CC(C)C[N+](=C2C=C(N3CCCC3)CC(C)(C)C2)C1 (stereo unspecified) was read as LMP1 NFkB inh 41.6*, PAX8 reporter 74.8*, EWS-Fli block 47.6, aSyn 5UTR inh -14.3, FN deposit inh 9.1 and Shn3 inh set2 88.6*.
Screening CC(C)(C)c1ccc(C(=O)CC(=O)c2cc(Cl)ccc2O)cc1 returned LMP1 NFkB inh 5.9, aSyn 5UTR inh 12.4 and Shn3 inh set2 4.0.
Cc1nnc(N2CCCC(C(=O)Nc3cc(F)ccc3F)C2)c2nn(-c3ccccc3)c(C)c12 (stereo unspecified) was read as LMP1 NFkB inh 54.8*, aSyn 5UTR inh 17.9 and Shn3 inh set2 21.8.
`O=c1[nH]c(-c2ccccn2)nc2sc(-c3ccccc3)cc12` gave LMP1 NFkB inh 18.0, PAX8 reporter 89.2*, EWS-Fli block 12.1, aSyn 5UTR inh -90.9, FN deposit inh 28.6 and Shn3 inh set2 79.7.
`C[C@H](CO)N1C[C@H](C)[C@H](CN(C)C(=O)C2CC2)Oc2cc(C3=CCCCC3)ccc2S1(=O)=O` gave EWS-Fli block 4.3.
For Cc1ccc(NC(=S)N=Nc2c(O)[nH]c3ccccc23)cc1 the results were LMP1 NFkB inh 19.0, PAX8 reporter 10.9, EWS-Fli block 29.0, aSyn 5UTR inh 8.4, FN deposit inh 13.0 and Shn3 inh set2 42.0.
`C[C@H]1CCCCO[C@@H](CN(C)C(=O)Nc2ccc(F)cc2)[C@@H](C)CN([C@@H](C)CO)C(=O)c2cc(NC(=O)c3ccccc3)ccc2O1` gave PAX8 reporter 5.3 and EWS-Fli block -10.8.
C[C@@H]1CN([C@@H](C)CO)S(=O)(=O)c2ccc(-c3ccccc3F)cc2O[C@H]1CN(C)Cc1ccncc1 was read as EWS-Fli block 24.9 and FN deposit inh -7.2.
`C[C@@H]1CN([C@H](C)CO)C(=O)c2cc(NC(=O)C3CC3)ccc2O[C@@H]1CN(C)S(=O)(=O)c1ccc(F)cc1` gave PAX8 reporter 6.1 and EWS-Fli block -3.1.
For COc1ccccc1-c1c(-c2ccc(O)cc2O)n[nH]c1C(F)(F)F the results were LMP1 NFkB inh 18.9, PAX8 reporter 14.1, EWS-Fli block 7.9, aSyn 5UTR inh -23.8, FN deposit inh -1.7 and Shn3 inh set2 90.8*.
Screening CCC(=O)Nc1ccc2c(c1)C(=O)N(C)C[C@@H](OC)[C@H](C)CN(CCc1ccccc1)[C@@H](C)CO2 returned PAX8 reporter 9.5, EWS-Fli block 2.6 and FN deposit inh -4.3.
`Oc1ccc(-c2n[nH]c(C(F)(F)F)c2-c2ccccc2)c(O)c1` gave LMP1 NFkB inh 7.0, PAX8 reporter 7.2, EWS-Fli block 8.1, aSyn 5UTR inh -16.4, FN deposit inh 4.3 and Shn3 inh set2 86.7*.
CCN1CCN(Cc2ccc(NC(=O)c3ccc(C)c(NC(=O)c4cccc5[nH]ccc45)c3)cc2C(F)(F)F)CC1 was read as LMP1 NFkB inh 61.7*, PAX8 reporter 35.9, EWS-Fli block 5.8, aSyn 5UTR inh -15.5, FN deposit inh -1.0 and Shn3 inh set2 49.4.
Screening Cc1cc(C)c(S(=O)(=O)Nn2cnnc2)c(C)c1 returned LMP1 NFkB inh -8.3, PAX8 reporter 1.5, EWS-Fli block 8.7, aSyn 5UTR inh -4.0, FN deposit inh 32.9* and Shn3 inh set2 7.2.
CC(C)c1ccccc1NC(=O)Nc1nc(C(N)Cc2ccc(C(F)(F)F)cc2)cs1 (stereo unspecified) was read as PAX8 reporter 21.4, EWS-Fli block -4.5, FN deposit inh -6.3 and Shn3 inh set2 98.3*.
`CN(C)c1ccc2c(c1)[C@@H]1C[C@@H](CC(=O)NCc3ccc(Oc4ccccc4)cc3)O[C@@H](CO)[C@@H]1O2` gave PAX8 reporter 85.5*, EWS-Fli block 51.2* and FN deposit inh -53.0.
For C[C@H](CO)N1C[C@H](C)[C@@H](CN(C)Cc2ccc(C(F)(F)F)cc2)OCCCC[C@H](C)Oc2ccc(NC(=O)c3ccccc3)cc2C1=O the results were PAX8 reporter 66.7* and EWS-Fli block 34.9.
Screening COC(=O)c1c(NC(=O)c2ccc(OC(C)C)cc2)sc2c1CC(C)(C)NC2(C)C returned LMP1 NFkB inh -62.8, PAX8 reporter -5.0, EWS-Fli block 3.7, aSyn 5UTR inh 103.2*, FN deposit inh 1.2 and Shn3 inh set2 11.7.
CCOC(=O)C1=C(C)NC(C)=C(C(=O)OCC)C1c1cn(-c2ccccc2)nc1-c1ccco1 was read as LMP1 NFkB inh 75.9*, aSyn 5UTR inh 26.0 and Shn3 inh set2 -4.5.
For COc1ccccc1NC(=O)N[C@H]1CC[C@H](CCNC(=O)Cc2ccccn2)O[C@H]1CO the results were PAX8 reporter -0.9, EWS-Fli block -4.3 and FN deposit inh -20.2.
CCCC#Cc1cnc2c(c1)C(=O)N([C@H](C)CO)C[C@H](C)[C@@H](CN(C)C(=O)C1CCCCC1)O2 was read as EWS-Fli block -0.4.
Screening COc1cc(Br)cc(/C=N/NC(=O)Cc2ccc(C(F)(F)F)cc2[N+](=O)[O-])c1O returned LMP1 NFkB inh 21.0, PAX8 reporter 23.7, EWS-Fli block 12.4, aSyn 5UTR inh 67.5*, FN deposit inh -1.5 and Shn3 inh set2 20.4.
C[C@@H]1CN([C@@H](C)CO)S(=O)(=O)c2ccc(-c3ccccc3)cc2O[C@@H]1CN(C)Cc1ccncc1 was read as EWS-Fli block -4.0 and FN deposit inh -14.7.
